# Legend:
# [1] = molecular target: T1, Alpha-2A adrenergic receptor (Homo sapiens, UniProt P08913); test: (§1) Binding affinity towards human alpha-2A adrenergic receptor expressed in Chinese Hamster ovary (CHO) cells; type: functional, cell-based
# T1 sequence (P08913 whole entry): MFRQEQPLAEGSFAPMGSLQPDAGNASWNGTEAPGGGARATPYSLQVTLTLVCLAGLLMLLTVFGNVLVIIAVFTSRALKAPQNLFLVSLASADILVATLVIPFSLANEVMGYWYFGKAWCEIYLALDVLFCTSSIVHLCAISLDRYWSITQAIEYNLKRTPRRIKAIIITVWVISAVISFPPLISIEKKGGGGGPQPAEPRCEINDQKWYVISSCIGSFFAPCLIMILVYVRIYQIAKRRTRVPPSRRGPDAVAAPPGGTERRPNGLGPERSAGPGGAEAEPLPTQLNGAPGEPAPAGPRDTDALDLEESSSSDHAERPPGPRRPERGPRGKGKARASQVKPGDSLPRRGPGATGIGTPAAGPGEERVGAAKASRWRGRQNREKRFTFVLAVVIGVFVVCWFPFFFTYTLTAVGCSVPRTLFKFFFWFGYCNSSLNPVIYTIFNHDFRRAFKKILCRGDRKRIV
# [2] = molecular target: T2, Alpha-1A adrenergic receptor (Homo sapiens, UniProt P35348); test: Binding affinity towards alpha-1A adrenergic receptor expressed in human embryonic kidney (HEK293) cells; type: cell-based
# T2 sequence (P35348 whole entry): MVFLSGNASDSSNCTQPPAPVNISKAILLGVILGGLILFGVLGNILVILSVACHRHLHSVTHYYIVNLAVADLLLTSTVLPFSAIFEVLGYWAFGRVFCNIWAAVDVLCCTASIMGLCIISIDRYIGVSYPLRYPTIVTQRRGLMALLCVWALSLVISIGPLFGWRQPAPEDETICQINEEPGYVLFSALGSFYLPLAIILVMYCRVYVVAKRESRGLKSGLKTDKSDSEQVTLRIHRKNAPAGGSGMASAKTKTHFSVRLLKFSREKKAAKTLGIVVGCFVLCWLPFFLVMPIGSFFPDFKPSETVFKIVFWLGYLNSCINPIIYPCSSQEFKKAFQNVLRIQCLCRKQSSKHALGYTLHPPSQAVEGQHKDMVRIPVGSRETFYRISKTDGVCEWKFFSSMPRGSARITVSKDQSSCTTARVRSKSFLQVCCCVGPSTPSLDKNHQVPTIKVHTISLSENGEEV
# [3] = molecular target: T3, Alpha-1D adrenergic receptor (Rattus norvegicus) (UniProt P23944); test: Potency against alpha-1D adrenergic receptor is determined by phenylephrine-induced contractions in rat; type: functional
# T3 sequence (whole entry): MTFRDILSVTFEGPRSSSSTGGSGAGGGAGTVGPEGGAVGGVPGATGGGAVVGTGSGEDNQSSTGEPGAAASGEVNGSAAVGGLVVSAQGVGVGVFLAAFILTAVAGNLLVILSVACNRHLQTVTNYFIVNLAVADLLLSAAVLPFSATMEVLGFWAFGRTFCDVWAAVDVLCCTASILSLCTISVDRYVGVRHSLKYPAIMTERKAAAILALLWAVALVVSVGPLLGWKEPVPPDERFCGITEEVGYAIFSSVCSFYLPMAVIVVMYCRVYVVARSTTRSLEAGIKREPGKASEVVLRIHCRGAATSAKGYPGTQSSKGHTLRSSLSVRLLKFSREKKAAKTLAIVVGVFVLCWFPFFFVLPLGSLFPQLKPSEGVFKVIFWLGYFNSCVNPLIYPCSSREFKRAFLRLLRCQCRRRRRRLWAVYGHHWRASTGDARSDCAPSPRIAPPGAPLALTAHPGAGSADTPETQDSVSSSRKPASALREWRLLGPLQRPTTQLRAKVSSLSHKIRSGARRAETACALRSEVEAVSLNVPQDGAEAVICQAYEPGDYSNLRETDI
# In short: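 Isolated rat aorta contracted with phenylephrine, with cumulative concentration–response curves run with and without antagonist. KB = antagonist concentration/(dose ratio − 1) by Schild, where dose ratio is the phenylephrine EC50 with antagonist over EC50 without. Means with 95% confidence limits, N = 4–6 experiments.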
# [4] = molecular target: T1, Alpha-2A adrenergic receptor; test: as §1; type: cell-based
# [5] = molecular target: T4, Alpha-1D adrenergic receptor (Homo sapiens, UniProt P25100); test: Binding affinity towards human alpha-1D adrenergic receptor expressed in human embryonic kidney (HEK293) cells
# T4 sequence (P25100 whole entry): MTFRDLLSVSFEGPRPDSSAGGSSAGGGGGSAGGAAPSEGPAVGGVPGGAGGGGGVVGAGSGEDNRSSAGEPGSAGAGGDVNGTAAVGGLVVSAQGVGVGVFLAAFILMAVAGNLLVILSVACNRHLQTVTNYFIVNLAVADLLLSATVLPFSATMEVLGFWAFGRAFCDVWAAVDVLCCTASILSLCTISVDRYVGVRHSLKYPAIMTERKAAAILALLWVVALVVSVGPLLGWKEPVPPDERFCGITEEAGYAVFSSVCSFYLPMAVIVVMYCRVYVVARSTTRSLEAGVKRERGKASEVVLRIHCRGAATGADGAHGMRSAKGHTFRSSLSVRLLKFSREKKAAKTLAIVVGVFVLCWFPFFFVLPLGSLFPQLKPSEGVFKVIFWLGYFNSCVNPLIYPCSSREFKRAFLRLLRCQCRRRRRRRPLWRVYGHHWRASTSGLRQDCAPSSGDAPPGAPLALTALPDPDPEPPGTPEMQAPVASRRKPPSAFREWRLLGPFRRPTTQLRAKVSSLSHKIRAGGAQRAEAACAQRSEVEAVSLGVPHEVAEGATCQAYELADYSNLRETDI
# [6] = molecular target: T5, Alpha-2B adrenergic receptor (Homo sapiens, UniProt P18089); test: Binding affinity towards human alpha-2B adrenergic receptor expressed in Chinese Hamster ovary (CHO) cells; type: cell-based
# T5 sequence (P18089 whole entry): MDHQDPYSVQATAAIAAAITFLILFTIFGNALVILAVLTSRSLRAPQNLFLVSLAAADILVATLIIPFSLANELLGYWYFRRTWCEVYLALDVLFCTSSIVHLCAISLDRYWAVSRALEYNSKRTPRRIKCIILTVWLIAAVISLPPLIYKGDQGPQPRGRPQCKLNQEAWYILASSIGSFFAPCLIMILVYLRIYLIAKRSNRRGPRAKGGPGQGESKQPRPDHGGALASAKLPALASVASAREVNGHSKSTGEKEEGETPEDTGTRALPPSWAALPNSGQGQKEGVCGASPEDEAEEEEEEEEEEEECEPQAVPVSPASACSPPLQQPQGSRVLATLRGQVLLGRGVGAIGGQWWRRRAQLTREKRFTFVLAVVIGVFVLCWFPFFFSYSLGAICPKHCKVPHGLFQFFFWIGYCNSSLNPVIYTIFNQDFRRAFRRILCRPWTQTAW
# [7] = molecular target: T6, Alpha-2C adrenergic receptor (Homo sapiens, UniProt P18825); test: Binding affinity towards human alpha-2C adrenergic receptor expressed in Chinese Hamster ovary (CHO) cells; type: cell-based
# T6 sequence (P18825 whole entry): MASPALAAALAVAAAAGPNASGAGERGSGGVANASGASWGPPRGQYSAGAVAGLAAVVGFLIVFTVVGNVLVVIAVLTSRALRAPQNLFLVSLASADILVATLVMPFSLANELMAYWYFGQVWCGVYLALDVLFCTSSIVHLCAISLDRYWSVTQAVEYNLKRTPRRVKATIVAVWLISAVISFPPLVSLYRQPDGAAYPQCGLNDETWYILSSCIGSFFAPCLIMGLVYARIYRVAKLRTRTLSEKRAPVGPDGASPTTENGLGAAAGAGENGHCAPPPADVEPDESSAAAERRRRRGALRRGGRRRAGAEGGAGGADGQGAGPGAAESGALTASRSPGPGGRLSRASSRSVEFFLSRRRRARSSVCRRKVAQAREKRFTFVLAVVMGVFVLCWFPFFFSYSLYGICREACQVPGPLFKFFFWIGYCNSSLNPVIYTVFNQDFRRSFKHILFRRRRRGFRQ
# [8] = molecular target: T7, Alpha-1B adrenergic receptor (Homo sapiens, UniProt P35368); test: Binding affinity towards human alpha-1B adrenergic receptor expressed in human embryonic kidney (HEK293) cells
# T7 sequence (P35368 whole entry): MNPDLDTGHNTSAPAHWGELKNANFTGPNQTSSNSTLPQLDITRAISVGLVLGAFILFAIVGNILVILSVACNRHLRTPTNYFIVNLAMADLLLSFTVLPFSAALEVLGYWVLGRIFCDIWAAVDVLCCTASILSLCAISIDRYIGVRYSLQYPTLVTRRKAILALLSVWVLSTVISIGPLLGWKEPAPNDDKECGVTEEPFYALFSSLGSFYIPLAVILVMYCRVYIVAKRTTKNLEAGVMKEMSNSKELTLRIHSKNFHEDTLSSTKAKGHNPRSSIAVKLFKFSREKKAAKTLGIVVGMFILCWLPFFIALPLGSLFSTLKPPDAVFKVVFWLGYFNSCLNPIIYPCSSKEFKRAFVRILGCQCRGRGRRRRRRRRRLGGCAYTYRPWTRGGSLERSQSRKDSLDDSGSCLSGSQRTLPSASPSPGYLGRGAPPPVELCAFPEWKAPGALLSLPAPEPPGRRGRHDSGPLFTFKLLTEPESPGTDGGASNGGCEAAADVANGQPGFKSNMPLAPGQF
Ki [1],Ki [2],Kb [3],Ki [4],Ki [5],Ki [6],Ki [7],Ki [8],SMILES
24600 nM,5740 nM,> 30000 nM,–,–,–,–,–,COc1cccc(N(NC2=NCCO2)c2ccc(C)cc2)c1
–,5620 nM,13000 nM,18600 nM,–,–,–,–,Cc1ccc(N(NC2=NCCO2)c2cccc(O)c2)cc1
–,19.9 nM,7.4 nM,6.3 nM,17.5 nM,7.3 nM,3.8 nM,103 nM,COc1cccc(N(NC2=NCCN2)c2ccc(C)cc2)c1
–,26.8 nM,2.9 nM,23.8 nM,49.7 nM,18 nM,12.8 nM,843 nM,Cc1ccc(N(NC2=NCCN2)c2cccc(O)c2)cc1

# Reference: ChEMBL document CHEMBL1143453 (Bioorg Med Chem Lett, 2005)
